Measured values taken from ChEMBL document CHEMBL1126604, “Synthesis and antiviral activity of 5-thien-2-yl-2'-deoxyuridine analogues” (1993).
Values after ≈ are worked out from the molar mass of the structure shown.

System: Mus musculus
Assay: Survival of mice after intraperitoneal infection with HSV-1 (KOS) and oral administration of 25 mg/kg at day 6
Type: functional
Conditions: not given
Outline: (§1)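 Mice were infected intraperitoneally with HSV-1 (KOS), 10 mice per group. Drug was given by oral gavage once daily for 5 days, starting on the day of infection, at 25, 100 or 250 mg/kg per day. Vehicle was a 90:10 suspension of Sirupus Simplex and propylene glycol; the placebo group got the same syrup. Surviving mice were counted over 20 days.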

| Structure (SMILES) | No. of mice |
| --- | --- |
| O=c1[nH]c(=O)n([C@H]2C[C@H](O)[C@@H](CO)O2)cc1/C=C/Br [BRIVUDINE] | 10 |

System: Mus musculus
Assay: Survival of mice after intraperitoneal infection with HSV-1 (KOS) and oral administration of 100 mg/kg at day 20
Type: functional
Conditions: not given
Outline: as §1

| Structure (SMILES) | No. of mice |
| --- | --- |
| O=c1[nH]c(=O)n([C@H]2C[C@H](O)[C@@H](CO)O2)cc1/C=C/Br [BRIVUDINE] | 7 |

System: Mus musculus
Assay: Survival of mice after intraperitoneal infection with HSV-1 (KOS) and oral administration of 250 mg/kg at day 20
Type: functional
Conditions: not given
Outline: as §1

| Structure (SMILES) | No. of mice |
| --- | --- |
| O=c1[nH]c(=O)n([C@H]2C[C@H](O)[C@@H](CO)O2)cc1/C=C/Br [BRIVUDINE] | 9 |

System: Mus musculus
Assay: Survival of mice after intraperitoneal infection with HSV-1 (KOS) and oral administration of 250 mg/kg at day 0
Type: functional
Conditions: not given
Outline: as §1

| Structure (SMILES) | No. of mice |
| --- | --- |
| O=c1[nH]c(=O)n([C@H]2C[C@H](O)[C@@H](CO)O2)cc1/C=C/Br [BRIVUDINE] | 10 |

System: Human alphaherpesvirus 1
Assay: Minimum inhibitory concentration required to reduce herpes simplex virus-1 (HSV-1 (KOS)) virus-induced cytopathicity by 50%
Type: functional
Conditions: not given

| Structure (SMILES) | MIC [µg/mL] |
| --- | --- |
| O=c1[nH]c(=O)n([C@H]2C[C@H](O)[C@@H](CO)O2)cc1/C=C/Br [BRIVUDINE] | 0.01 (≈ 0.03 µM) |

System: Mus musculus
Assay: Survival of mice after intraperitoneal infection with HSV-1 (KOS) and oral administration of 100 mg/kg at day 3
Type: functional
Conditions: not given
Outline: as §1

| Structure (SMILES) | No. of mice |
| --- | --- |
| O=c1[nH]c(=O)n([C@H]2C[C@H](O)[C@@H](CO)O2)cc1/C=C/Br [BRIVUDINE] | 9 |

System: Human alphaherpesvirus 2
Assay: Minimum inhibitory concentration required to reduce herpes simplex virus-2 (HSV-2 (G)) virus-induced cytopathicity by 50%
Type: functional
Conditions: not given

| Structure (SMILES) | MIC [µg/mL] |
| --- | --- |
| O=c1[nH]c(=O)n([C@H]2C[C@H](O)[C@@H](CO)O2)cc1/C=C/Br [BRIVUDINE] | 70 (≈ 210 µM) |

System: Mus musculus
Assay: Survival of mice after intraperitoneal infection with HSV-1 (KOS) and oral administration of 25 mg/kg at day 12
Type: functional
Conditions: not given
Outline: as §1

| Structure (SMILES) | No. of mice |
| --- | --- |
| O=c1[nH]c(=O)n([C@H]2C[C@H](O)[C@@H](CO)O2)cc1/C=C/Br [BRIVUDINE] | 3 |

System: Mus musculus
Assay: Survival of mice after intraperitoneal infection with HSV-1 (KOS) and oral administration of 250 mg/kg at day 12
Type: functional
Conditions: not given
Outline: as §1

| Structure (SMILES) | No. of mice |
| --- | --- |
| O=c1[nH]c(=O)n([C@H]2C[C@H](O)[C@@H](CO)O2)cc1/C=C/Br [BRIVUDINE] | 10 |

System: Mus musculus
Assay: Survival of mice after intraperitoneal infection with HSV-1 (KOS) and oral administration of 250 mg/kg at day 3
Type: functional
Conditions: not given
Outline: as §1

| Structure (SMILES) | No. of mice |
| --- | --- |
| O=c1[nH]c(=O)n([C@H]2C[C@H](O)[C@@H](CO)O2)cc1/C=C/Br [BRIVUDINE] | 10 |

System: Human alphaherpesvirus 1
Assay: Minimum inhibitory concentration required to reduce thymidine kinase deficient-HSV-1 (B2006) virus-induced cytopathicity by 50%
Type: functional
Conditions: not given

| Structure (SMILES) | MIC [µg/mL] |
| --- | --- |
| O=c1[nH]c(=O)n([C@H]2C[C@H](O)[C@@H](CO)O2)cc1/C=C/Br [BRIVUDINE] | > 200 |

System: Mus musculus
Assay: Survival of mice after intraperitoneal infection with HSV-1 (KOS) and oral administration of 250 mg/kg at day 9
Type: functional
Conditions: not given
Outline: as §1

| Structure (SMILES) | No. of mice |
| --- | --- |
| O=c1[nH]c(=O)n([C@H]2C[C@H](O)[C@@H](CO)O2)cc1/C=C/Br [BRIVUDINE] | 10 |

System: Mus musculus
Assay: Survival of mice after intraperitoneal infection with HSV-1 (KOS) and oral administration of 100 mg/kg at day 9
Type: functional
Conditions: not given
Outline: as §1

| Structure (SMILES) | No. of mice |
| --- | --- |
| O=c1[nH]c(=O)n([C@H]2C[C@H](O)[C@@H](CO)O2)cc1/C=C/Br [BRIVUDINE] | 8 |

System: Vaccinia virus
Assay: Minimum inhibitory concentration required to reduce vaccinia virus (VV) virus-induced cytopathicity by 50%
Type: functional
Conditions: Orthopoxvirus vaccinia

| Structure (SMILES) | MIC [µg/mL] |
| --- | --- |
| O=c1[nH]c(=O)n([C@H]2C[C@H](O)[C@@H](CO)O2)cc1/C=C/Br [BRIVUDINE] | 0.2 (≈ 0.6 µM) |

System: Mus musculus
Assay: Survival of mice after intraperitoneal infection with HSV-1 (KOS) and oral administration of 25 mg/kg at day 20
Type: functional
Conditions: not given
Outline: as §1

| Structure (SMILES) | No. of mice |
| --- | --- |
| O=c1[nH]c(=O)n([C@H]2C[C@H](O)[C@@H](CO)O2)cc1/C=C/Br [BRIVUDINE] | 3 |

System: not listed separately
Assay: Minimum inhibitory concentration required to reduce virus-induced cell growth by 50%
Type: functional
Conditions: Homo sapiens

| Structure (SMILES) | MIC [µg/mL] |
| --- | --- |
| O=c1[nH]c(=O)n([C@H]2C[C@H](O)[C@@H](CO)O2)cc1/C=C/Br [BRIVUDINE] | > 50 |

System: Human alphaherpesvirus 1
Assay: Minimum inhibitory concentration required to reduce thymidine kinase deficient-HSV-1 (VMW 1837) virus-induced cytopathicity by 50%
Type: functional
Conditions: not given

| Structure (SMILES) | MIC [µg/mL] |
| --- | --- |
| O=c1[nH]c(=O)n([C@H]2C[C@H](O)[C@@H](CO)O2)cc1/C=C/Br [BRIVUDINE] | 10 (≈ 30 µM) |

System: Human alphaherpesvirus 3
Assay: Minimum inhibitory concentration required to reduce TK-VZV (07-1) virus-induced cytopathicity by 50%
Type: functional
Conditions: not given

| Structure (SMILES) | MIC [µg/mL] |
| --- | --- |
| O=c1[nH]c(=O)n([C@H]2C[C@H](O)[C@@H](CO)O2)cc1/C=C/Br [BRIVUDINE] | > 40 |

System: Mus musculus
Assay: Survival of mice after intraperitoneal infection with HSV-1 (KOS) and oral administration of 250 mg/kg at day 6
Type: functional
Conditions: not given
Outline: as §1

| Structure (SMILES) | No. of mice |
| --- | --- |
| O=c1[nH]c(=O)n([C@H]2C[C@H](O)[C@@H](CO)O2)cc1/C=C/Br [BRIVUDINE] | 10 |

System: Cell line
Assay: Minimum concentration required to cause a microscopically detectable alteration of cell morphology
Type: functional
Conditions: Homo sapiens
Outline: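 Cytotoxicity read as the minimum concentration causing a microscopically detectable alteration of normal cell morphology. Cells were human embryonic skin-muscle (E6SM) or human embryonic lung (HEL), seeded in 96-well plates.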

| Structure (SMILES) | MIC [µg/mL] |
| --- | --- |
| O=c1[nH]c(=O)n([C@H]2C[C@H](O)[C@@H](CO)O2)cc1/C=C/Br [BRIVUDINE] | > 400 |

System: Human alphaherpesvirus 1
Assay: Minimum inhibitory concentration required to reduce herpes simplex virus-1 (HSV-1 (McIntyre)) virus-induced cytopathicity by 50%
Type: functional
Conditions: not given

| Structure (SMILES) | MIC [µg/mL] |
| --- | --- |
| O=c1[nH]c(=O)n([C@H]2C[C@H](O)[C@@H](CO)O2)cc1/C=C/Br [BRIVUDINE] | 0.01 (≈ 0.03 µM) |

System: Human alphaherpesvirus 3
Assay: Minimum inhibitory concentration required to reduce TK-VZV (YS/R) virus-induced cytopathicity by 50%
Type: functional
Conditions: not given

| Structure (SMILES) | MIC [µg/mL] |
| --- | --- |
| O=c1[nH]c(=O)n([C@H]2C[C@H](O)[C@@H](CO)O2)cc1/C=C/Br [BRIVUDINE] | > 40 |

System: Human alphaherpesvirus 2
Assay: Minimum inhibitory concentration required to reduce herpes simplex virus-2 (HSV-2 (Lyons)) virus-induced cytopathicity by 50%
Type: functional
Conditions: not given

| Structure (SMILES) | MIC [µg/mL] |
| --- | --- |
| O=c1[nH]c(=O)n([C@H]2C[C@H](O)[C@@H](CO)O2)cc1/C=C/Br [BRIVUDINE] | 70 (≈ 210 µM) |

System: Mus musculus
Assay: Survival of mice after intraperitoneal infection with HSV-1 (KOS) and oral administration of 25 mg/kg at day 0
Type: functional
Conditions: not given
Outline: as §1

| Structure (SMILES) | No. of mice |
| --- | --- |
| O=c1[nH]c(=O)n([C@H]2C[C@H](O)[C@@H](CO)O2)cc1/C=C/Br [BRIVUDINE] | 10 |

System: Human alphaherpesvirus 3
Assay: Minimum inhibitory concentration required to reduce Varicella-Zoster virus (VZV (Oka)) virus-induced cytopathicity by 50%
Type: functional
Conditions: not given

| Structure (SMILES) | MIC [µg/mL] |
| --- | --- |
| O=c1[nH]c(=O)n([C@H]2C[C@H](O)[C@@H](CO)O2)cc1/C=C/Br [BRIVUDINE] | 0.004 (≈ 0.012 µM) |

System: Human alphaherpesvirus 2
Assay: Minimum inhibitory concentration required to reduce herpes simplex virus-2 (HSV-2 (196)) virus-induced cytopathicity by 50%
Type: functional
Conditions: not given

| Structure (SMILES) | MIC [µg/mL] |
| --- | --- |
| O=c1[nH]c(=O)n([C@H]2C[C@H](O)[C@@H](CO)O2)cc1/C=C/Br [BRIVUDINE] | > 400 |

System: Mus musculus
Assay: Survival of mice after intraperitoneal infection with HSV-1 (KOS) and oral administration of 25 mg/kg at day 3
Type: functional
Conditions: not given
Outline: as §1

| Structure (SMILES) | No. of mice |
| --- | --- |
| O=c1[nH]c(=O)n([C@H]2C[C@H](O)[C@@H](CO)O2)cc1/C=C/Br [BRIVUDINE] | 10 |

System: Human alphaherpesvirus 1
Assay: Minimum inhibitory concentration required to reduce herpes simplex virus-1 (HSV-1 (F)) virus-induced cytopathicity by 50%
Type: functional
Conditions: not given

| Structure (SMILES) | MIC [µg/mL] |
| --- | --- |
| O=c1[nH]c(=O)n([C@H]2C[C@H](O)[C@@H](CO)O2)cc1/C=C/Br [BRIVUDINE] | 0.02 (≈ 0.06 µM) |

System: Mus musculus
Assay: Survival of mice after intraperitoneal infection with HSV-1 (KOS) and oral administration of 25 mg/kg at day 9
Type: functional
Conditions: not given
Outline: as §1

| Structure (SMILES) | No. of mice |
| --- | --- |
| O=c1[nH]c(=O)n([C@H]2C[C@H](O)[C@@H](CO)O2)cc1/C=C/Br [BRIVUDINE] | 4 |

System: Mus musculus
Assay: Survival of mice after intraperitoneal infection with HSV-1 (KOS) and oral administration of 100 mg/kg at day 6
Type: functional
Conditions: not given
Outline: as §1

| Structure (SMILES) | No. of mice |
| --- | --- |
| O=c1[nH]c(=O)n([C@H]2C[C@H](O)[C@@H](CO)O2)cc1/C=C/Br [BRIVUDINE] | 9 |

System: Vesicular stomatitis virus
Assay: Minimum inhibitory concentration required to reduce VSV virus-induced cytopathicity by 50%
Type: functional
Conditions: not given

| Structure (SMILES) | MIC [µg/mL] |
| --- | --- |
| O=c1[nH]c(=O)n([C@H]2C[C@H](O)[C@@H](CO)O2)cc1/C=C/Br [BRIVUDINE] | > 200 |

System: Mus musculus
Assay: Survival of mice after intraperitoneal infection with HSV-1 (KOS) and oral administration of 100 mg/kg at day 0
Type: functional
Conditions: not given
Outline: as §1

| Structure (SMILES) | No. of mice |
| --- | --- |
| O=c1[nH]c(=O)n([C@H]2C[C@H](O)[C@@H](CO)O2)cc1/C=C/Br [BRIVUDINE] | 10 |

System: Mus musculus
Assay: Survival of mice after intraperitoneal infection with HSV-1 (KOS) and oral administration of 100 mg/kg at day 12
Type: functional
Conditions: not given
Outline: as §1

| Structure (SMILES) | No. of mice |
| --- | --- |
| O=c1[nH]c(=O)n([C@H]2C[C@H](O)[C@@H](CO)O2)cc1/C=C/Br [BRIVUDINE] | 8 |
